From ChEMBL document CHEMBL1156707, “Insulin-releasing activity of a series of phenylalanine derivatives” (Eur J Med Chem, 2008) come the findings set out here.

SMILES strings stand for the structures.

Experiment [1] is described as follows: Increase in insulin releasing activity in Syrian golden hamster HIT-T15 cells after 1 hr. The experiment is classed as functional, cell-based, Mesocricetus auratus. An outline of the steps:
(§1)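 Pre-incubated 1 h, then 1 h with compound at a range of concentrations in DMSO, 37 °C; solvent-matched control. Insulin in medium measured by radioimmunoassay. Mean ± sd, n = 3; EC50 is concentration giving 50% increase in insulin release.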

The nature of experiment [2]: Increase in insulin releasing activity in Syrian golden hamster HIT-T15 cells at 100 uM after 1 hr relative to control. In kind it is functional, Mesocricetus auratus. A digest of the protocol:
as §1

A short description of experiment [3]: Increase in insulin releasing activity in Syrian golden hamster HIT-T15 cells at 1 uM after 1 hr relative to control. In kind it is functional, Mesocricetus auratus. A digest of the protocol: as §1
A short description of experiment [4]: Increase in insulin releasing activity in Syrian golden hamster HIT-T15 cells at 10 uM after 1 hr relative to control. In kind it is functional, Mesocricetus auratus. An outline of the steps:
as §1

Experiment [5] concerns Rattus norvegicus. As to the kind of experiment: Decrease in plasma glucose level in Sprague-Dawley rat at 3 mg/kg, po after 15 mins relative to control. The experiment is classed as functional. Further details: scale not given: the % may be the effect or the level left. An outline of the steps: (§2)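 Normal SD rats (180–220 g), fasted overnight, 8–10 per group. Single oral dose 3 mg/kg in 0.5% CMC-Na vehicle, then oral glucose 2.5 g/kg immediately after. Caudal-vein blood drawn before dosing and at 15, 30, 60, 120, 180 min. Serum glucose measured by glucose oxidase method. Reported as % decrease versus vehicle control group.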

In experiment [6] the test system is Rattus norvegicus. As to the kind of experiment: Decrease in plasma glucose level in Sprague-Dawley rat at 3 mg/kg, po after 120 mins relative to control. The experiment is classed as functional. Further details: scale not given: the % may be the effect or the level left. An outline of the steps:
as §2

Experiment [7] deals with Rattus norvegicus. As to the kind of experiment: Decrease in plasma glucose level in Sprague-Dawley rat at 3 mg/kg, po after 60 mins relative to control. The experiment is classed as functional. Further details: scale not given: the % may be the effect or the level left. An outline of the steps: as §2
Experiment [8] relates to Rattus norvegicus. As to the kind of experiment: Decrease in plasma glucose level in Sprague-Dawley rat at 3 mg/kg, po after 30 mins relative to control. In kind it is functional. Further details: scale not given: the % may be the effect or the level left. A digest of the protocol: as §2
Experiment [9] relates to Rattus norvegicus. Kind of experiment: Decrease in plasma glucose level in Sprague-Dawley rat at 3 mg/kg, po after 180 mins relative to control. The experiment is classed as functional. Further details: scale not given: the % may be the effect or the level left. An outline of the steps:
as §2

For experiment [10], the system named is 3T3-L1. As to the kind of experiment: Effect on insulin sensitizing activity in mouse 3T3-L1 cells assessed as increase in triglyceride accumulation at 1 uM after 7 days. In kind it is functional. A digest of the protocol: (§3)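 3T3-L1 preadipocytes in DMEM/10% FBS, grown to 2 days postconfluence. Differentiation induced with insulin, 0.5 mM IBMX and dexamethasone. Compound (1 or 10 mmol/L, DMSO diluted 1000-fold) present during first 4 days of differentiation; 0.1% DMSO negative control. Day 7: oil red O staining, dye extracted with isopropanol, OD 510 nm. Three or four independent experiments.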

Experiment [11] has as its system 3T3-L1. Kind of experiment: Effect on insulin sensitizing activity in mouse 3T3-L1 cells assessed as increase in triglyceride accumulation at 10 uM after 7 days. The experiment is classed as functional. An outline of the steps: as §3

On to `CC(C)[C@H]1CC[C@H](C(=O)N[C@H](Cc2ccccc2)C(=O)O)CC1` [NATEGLINIDE], for which the EC50 (usually the midpoint of the concentration-response curve) in experiment [1] was found to be 7.59 µM. The figures for the Activity in [2], in [3] and in experiment [4] were 124.3%, 36.3% and 66.8%, respectively.

The compound `CCOc1ccc(C[C@@H](NC(=O)[C@H]2CC[C@H](C(C)C)CC2)C(=O)O)cc1` came in with an EC50 in experiment [1] of 0.26 µM. The results for the Activity in experiment [2], in experiment [3] and in experiment [4] were 183.8%, 76.2% and 107.3%, respectively.

For the compound `CC(C)[C@H]1CC[C@H](C(=O)N[C@@H](Cc2ccc(OCCn3ccc4ccccc43)cc2)C(=O)O)CC1`, the Activity in [2] is given as 146.6%; in experiment [3], 35.7%; in experiment [4], 74.9%.

With `O=C(O)[C@H](CC(=O)N1C[C@H]2CCCC[C@H]2C1)Cc1ccccc1` [MITIGLINIDE], the Activity came to 16.5% in the experiment on Rattus norvegicus [5]; 87.3% in the experiment with Rattus norvegicus [6]; 61.7% in the experiment with Rattus norvegicus [7]; 36.2% in the experiment with Rattus norvegicus [8]; 120% in [2]; 52.5% in experiment [3]. Further, the Activity with Rattus norvegicus [9] came to 70.3%; in [4], 66%. Further, in experiment [1], the EC50 was found to be 0.708 µM.

Consider `CCCCOc1ccc(C[C@@H](NC(=O)[C@H]2CC[C@H](C(C)C)CC2)C(=O)O)cc1`, for which the response in experiment [1] was half-maximal at 0.65 µM (EC50). Also, the Activity was 261.6% in experiment [2], 58.9% in experiment [3] and 107.1% in [4].

As for `CC(C)[C@H]1CC[C@H](C(=O)N[C@H](Cc2ccc(OCCN(C)c3ccccn3)cc2)C(=O)O)CC1`, the Activity was found to be 59.4% in experiment [2], 24.4% in experiment [3] and 36.2% in experiment [4].

For `CCCCOc1ccc(C[C@H](NC(=O)[C@H]2CC[C@H](C(C)C)CC2)C(=O)O)cc1`, the EC50 in [1] was 0.55 µM. Further, the figures for the Activity in experiment [2], in [3] and in experiment [4] were 326.2%, 73.4% and 136.7%, respectively.

For `CC(C)[C@H]1CC[C@H](C(=O)N[C@@H](Cc2ccc(OCCN(C)c3nc4ccccc4o3)cc2)C(=O)O)CC1`, the Activity worked out at 126.9% in experiment [2], 35.5% in experiment [3] and 72.8% in [4].

As to `CN(CCOc1ccc(CC2SC(=O)NC2=O)cc1)c1ccccn1` (configuration not stated) [ROSIGLITAZONE], the Activity in the experiment on 3T3-L1 [10] came out at 38.8%; in the experiment with 3T3-L1 [11], 35.87%.

For `CC(C)[C@H]1CC[C@H](C(=O)N[C@@H](Cc2ccc(OCc3ccc(C(F)(F)F)cc3)cc2)C(=O)O)CC1`, the Activity worked out at 156.9% in experiment [2], 47.9% in [3] and 76.7% in experiment [4].

Take `CC(C)[C@H]1CC[C@H](C(=O)N[C@@H](Cc2ccc(OCCN(C)c3ccccn3)cc2)C(=O)O)CC1`: the Activity in experiment [2] is on record as 83.7%; in experiment [3], 26%; in experiment [4], 41.5%.

`CC(C)[C@H]1CC[C@H](C(=O)N[C@H](Cc2ccc(OCc3ccccc3)cc2)C(=O)O)CC1` had an EC50 in [1] of 2.82 µM. For the same compound, the values for the Activity in [2], in experiment [3] and in experiment [4] were 171.1%, 38.9% and 94.4%, respectively.

Take `CC(C)[C@H]1CC[C@H](C(=O)N[C@@H](Cc2ccccc2)C(=O)O)CC1` [(S)-NATEGLINIDE]: the Activity in experiment [2] was found to be 61.1%; in experiment [3], 26.4%; in experiment [4], 35.3%.

Take `Cc1oc(-c2ccccc2)nc1CCOc1ccc(C[C@H](NC(=O)[C@H]2CC[C@H](C(C)C)CC2)C(=O)O)cc1`: the Activity in the experiment on Rattus norvegicus [5] turned out to be 4.73%; in the experiment on Rattus norvegicus [6] it was 11.3%; in the experiment with 3T3-L1 [10], 38.14%; with Rattus norvegicus [7], 4.47%; in the experiment on 3T3-L1 [11], 46.01%; with Rattus norvegicus [8], 8.51%. Moreover, the Activity in experiment [2] was determined as 329.2%; in experiment [3] it was 68.5%; in the experiment on Rattus norvegicus [9] it was 2.07%; in experiment [4] it was 131.2%. The compound further gave an EC50 in [1] of 0.54 µM.

Regarding `Cc1oc(-c2ccccc2)nc1CCOc1ccc(C[C@@H](NC(=O)[C@H]2CC[C@H](C(C)C)CC2)C(=O)O)cc1`, the Activity with Rattus norvegicus [5] is 21.2%; in the experiment on Rattus norvegicus [6] it was 17.3%; in the experiment on Rattus norvegicus [7] it was 33.7%; in the experiment with Rattus norvegicus [8], 36.4%; in experiment [2] it was 487.4%; in experiment [3], 105.2%. In addition, the results for the Activity (with Rattus norvegicus [9]; in [4]) were 11.4% and 200.9%, respectively. Besides, the EC50 in experiment [1] worked out at 0.12 µM.

Compound `CC(C)[C@H]1CC[C@H](C(=O)N[C@@H](Cc2ccc(OCc3ccccc3)cc2)C(=O)O)CC1` came in with an EC50 in [1] of 1.05 µM. The Activity came to 225.9% in experiment [2], 53.1% in experiment [3] and 147.5% in experiment [4].

As to `CC(C)[C@H]1CC[C@H](C(=O)N[C@H](Cc2ccc(OCCN(C)c3nc4ccccc4o3)cc2)C(=O)O)CC1`, the Activity is recorded as 145.1% in experiment [2], 24.8% in experiment [3] and 81.7% in experiment [4].

As for `CC(C)[C@H]1CC[C@H](C(=O)N[C@H](Cc2ccc(OCCn3ccc4ccccc43)cc2)C(=O)O)CC1`, the Activity in experiment [2] was determined as 112%; in experiment [3] it was 37.8%; in [4], 58.8%.

`CCOc1ccc(C[C@H](NC(=O)[C@H]2CC[C@H](C(C)C)CC2)C(=O)O)cc1` returned an EC50 in [1] of 0.96 µM. Also, the Activity in [2] worked out at 151.3%; in experiment [3] it was 55.8%; in experiment [4], 99.9%.

Take `CC(C)[C@H]1CC[C@H](C(=O)N[C@@H](Cc2ccc(O)cc2)C(=O)O)CC1`: the figures for the Activity in [2], in [3] and in experiment [4] were 64.8%, 17.5% and 35.4%, respectively.

Take `CC(C)[C@H]1CC[C@H](C(=O)N[C@H](Cc2ccc(O)cc2)C(=O)O)CC1`: the Activity worked out at 122.2% in [2], 34.2% in experiment [3] and 69.6% in experiment [4].

Turning to `CC(C)[C@H]1CC[C@H](C(=O)N[C@H](Cc2ccc(OCc3ccc(C(F)(F)F)cc3)cc2)C(=O)O)CC1`, the Activity in [2] came to 152.1%; in experiment [3], 29.8%; in [4], 85.6%.
